Laboratory results taken from ChEMBL document CHEMBL1287712, “Synthetic analogs of indole-containing natural products as inhibitors of sortase A and isocitrate lyase” (Bioorg Med Chem Lett, 2010).
pIC50: −log10 of the molar value. Converted amounts (≈) assume the structure as drawn. “And” between values parts separate entries of the source, which are not always exact repeats. Identical values can stand only once.

Key:
Isocitrate lyase = Isocitrate lyase (Candida albicans, UniProt Q9P8Q7); test: Inhibition of Candida albicans isocitrate lyase
Sortase A = target: T1, Sortase A (Staphylococcus aureus, UniProt Q9S446); test: Inhibition of Staphylococcus aureus Sortase A
T1 sequence (Q9S446 whole entry): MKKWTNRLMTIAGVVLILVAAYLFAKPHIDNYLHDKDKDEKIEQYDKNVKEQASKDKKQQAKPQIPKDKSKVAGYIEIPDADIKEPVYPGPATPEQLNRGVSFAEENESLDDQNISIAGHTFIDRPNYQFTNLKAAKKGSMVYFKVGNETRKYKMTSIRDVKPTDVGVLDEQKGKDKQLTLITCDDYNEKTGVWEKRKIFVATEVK

Staphylococcus aureus = test: Antimicrobial activity against Staphylococcus aureus ATCC 6538p; type: functional
How it was run: (§1)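 MIC by two-fold serial broth dilution in microtiter format. MIC taken as the lowest concentration giving complete growth inhibition relative to the negative control.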

Bacillus subtilis = test: Antimicrobial activity against Bacillus subtilis ATCC 6633; type: functional; how it was run: as §1
Salmonella typhimurium = test: Antimicrobial activity against Salmonella Typhimurium ATCC 14028; type: functional, Salmonella enterica subsp. enterica serovar Typhimurium; conditions: Salmonella enterica; how it was run: as §1
Proteus vulgaris = test: Antimicrobial activity against Proteus vulgaris ATCC 3851; type: functional; how it was run: as §1
Micrococcus luteus = test: Antimicrobial activity against Micrococcus luteus IFC 12708; type: functional; how it was run: as §1
Escherichia coli = test: Antimicrobial activity against Escherichia coli ATCC 25922; type: functional; how it was run: as §1

Isocitrate lyase, sequence (Q9P8Q7 whole entry): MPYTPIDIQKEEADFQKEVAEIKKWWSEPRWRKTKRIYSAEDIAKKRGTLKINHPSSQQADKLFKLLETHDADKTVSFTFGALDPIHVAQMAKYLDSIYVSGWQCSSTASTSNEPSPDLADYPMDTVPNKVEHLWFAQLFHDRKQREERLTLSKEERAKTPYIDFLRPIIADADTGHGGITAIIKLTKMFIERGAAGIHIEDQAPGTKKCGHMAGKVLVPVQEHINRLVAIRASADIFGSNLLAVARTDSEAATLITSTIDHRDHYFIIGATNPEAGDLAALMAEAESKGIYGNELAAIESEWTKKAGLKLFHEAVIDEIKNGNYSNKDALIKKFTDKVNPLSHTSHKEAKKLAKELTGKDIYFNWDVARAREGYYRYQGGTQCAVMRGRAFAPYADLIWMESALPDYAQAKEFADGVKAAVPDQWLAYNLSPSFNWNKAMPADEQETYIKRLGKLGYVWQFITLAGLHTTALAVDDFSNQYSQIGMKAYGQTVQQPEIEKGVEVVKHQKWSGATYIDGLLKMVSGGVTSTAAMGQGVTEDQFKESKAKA

Compound	pIC50 (Isocitrate lyase)	pIC50 (Sortase A)	MIC (Staphylococcus aureus) [µg/mL]	MIC (Bacillus subtilis) [µg/mL]	MIC (Salmonella typhimurium) [µg/mL]	MIC (Proteus vulgaris) [µg/mL]	MIC (Micrococcus luteus) [µg/mL]	MIC (Escherichia coli) [µg/mL]
c1ccc(C2=NCCc3c2[nH]c2ccccc32)cc1	< 3.39	4.01	> 200	> 200	> 200	> 200	> 200	> 200
COc1ccc2[nH]cc(C(=O)C(=O)O)c2c1	< 3.34	< 3.34						
O=C(C(=O)c1c[nH]c2ccc(O)cc12)c1c[nH]c2ccc(O)cc12 [HYRTIOSIN B]	4.04	< 3.51						
O=C(O)C1NCCc2c1[nH]c1ccccc21 (centres undefined)	< 3.33	< 3.33						
COc1ccc2[nH]c3c(c2c1)CCN=C3c1ccccc1	< 3.44	4.60	> 200	> 200	> 200	> 200	> 200	> 200
O=C(Nc1ccccc1)C(=O)c1c[nH]c2ccc(O)cc12	< 3.45	< 3.45						
O=Cc1c[nH]c2ccc(O)cc12		< 3.21						
O=C1NCCc2c1[nH]c1ccc(O)cc21	< 3.31	< 3.31						
Cc1[nH]c2ccccc2c1C(=O)C(=O)O	< 3.31	3.88	> 200	> 200	> 200	> 200	> 200	> 200
COc1ccc2[nH]c3c(c2c1)CCNC3C(=O)O (centres undefined)	< 3.39	< 3.39						
COc1ccc2[nH]cc(C(=O)C(=O)Nc3ccccc3)c2c1	< 3.47	< 3.47						
CC1(C)S[C@@H]2[C@H](NC(=O)[C@H](N)c3ccccc3)C(=O)N2[C@H]1C(=O)O [AMPICILLIN]			1.56 (≈ 4.46 µM)	0.78 (≈ 2.23 µM)	1.56 (≈ 4.46 µM)	0.78 (≈ 2.23 µM)	0.78 (≈ 2.23 µM)	50 (≈ 143 µM)
c1ccc2cc(C3NCCc4c3[nH]c3ccccc43)ccc2c1 (centres undefined)	3.86	< 3.47	12.5 (≈ 41.9 µM)	6.25 (≈ 20.9 µM)	12.5 (≈ 41.9 µM)	6.25 (≈ 20.9 µM)	12.5 (≈ 41.9 µM)	50 (≈ 168 µM)
COC(=O)c1c[nH]c2ccc(O)cc12	< 3.28	< 3.28						
O=C(O)C1=NCCc2c1[nH]c1ccc(O)cc21		3.54						
COc1cccc(C2NCCc3c2[nH]c2ccccc32)c1 (centres undefined)	4.12	< 3.44	6.25 (≈ 22.5 µM)	12.5 (≈ 44.9 µM)	12.5 (≈ 44.9 µM)	12.5 (≈ 44.9 µM)	12.5 (≈ 44.9 µM)	50 (≈ 180 µM)
NCCc1c[nH]c2ccc(O)cc12 [SEROTONIN]		< 3.25						
COc1ccc2[nH]c3c(c2c1)CCNC3c1ccccc1 (centres undefined)	< 3.44	3.94	> 200	> 200	> 200	> 200	> 200	> 200
O=C(Nc1ccccc1)C(=O)c1c[nH]c2ccccc12	< 3.42	3.76	> 200	> 200	> 200	> 200	> 200	> 200
COc1ccc(C2NCCc3c2[nH]c2ccccc32)cc1 (centres undefined)	3.74 and 3.75	< 3.44	12.5 (≈ 44.9 µM)	6.25 (≈ 22.5 µM)	6.25 (≈ 22.5 µM)	6.25 (≈ 22.5 µM)	6.25 (≈ 22.5 µM)	50 (≈ 180 µM)
O=C(O)C1NCCc2c1[nH]c1ccc(O)cc21 (centres undefined)	< 3.37	< 3.37						
CCCCCC1NCCc2c1[nH]c1ccccc21 (centres undefined)	< 3.38	< 3.38						
CCCCCC1NCCc2c1[nH]c1ccc(OC)cc21 (centres undefined)	< 3.44	< 3.44						
O=C(O)C(=O)c1c[nH]c2ccc(O)cc12	< 3.31	< 3.31						
Oc1ccc2[nH]c3c(c2c1)CCNC3c1ccccc1 (centres undefined)	< 3.42	3.97	100 (≈ 378 µM)	100 (≈ 378 µM)	100 (≈ 378 µM)	100 (≈ 378 µM)	100 (≈ 378 µM)	> 200
c1ccc(C2NCCc3c2[nH]c2ccccc32)cc1 (centres undefined)	< 3.40	< 3.40						
O=C(O)C(=O)c1c[nH]c2ccccc12	< 3.28	4.16	> 200	> 200	> 200	> 200	> 200	> 200
O=C(CO)c1c[nH]c2ccc(O)cc12 [HYRTIOSIN A]		< 3.28						
Cc1[nH]c2ccccc2c1C(=O)C(=O)Nc1ccccc1	< 3.44	4.21	> 200	> 200	> 200	> 200	> 200	> 200
